BindingDB's records for doi:10.1016/j.bmcl.2019.05.046 (Peking University, 2019)

Target: Neuronal acetylcholine receptor subunit alpha-7 (Homo sapiens, UniProt P36544)
Assay: Positive allosteric modulation activity at human alpha7 nAChR expressed in Xenopus laevis oocytes assessed as increase in acetylcholine-induced channel current by measuring acetylcholine EC50 at 10 uM at -90 mV holding potential preincubated for 2 mins followed by co-application with acetylcholine for 10 secs by two-electrode voltage clamp method (Rvb = 231.8 +/- 2 uM)
In short: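 ACh concentration-response on α7-expressing Xenopus oocytes, run without compound or after 2 min preincubation with 10 μM compound. Peak currents were normalised to the current evoked by 100 μM ACh alone. Curves were fitted for Emax, ACh EC50 and Hill coefficient, n = 4 per point.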

Chain of Neuronal acetylcholine receptor subunit alpha-7 (P36544 whole entry): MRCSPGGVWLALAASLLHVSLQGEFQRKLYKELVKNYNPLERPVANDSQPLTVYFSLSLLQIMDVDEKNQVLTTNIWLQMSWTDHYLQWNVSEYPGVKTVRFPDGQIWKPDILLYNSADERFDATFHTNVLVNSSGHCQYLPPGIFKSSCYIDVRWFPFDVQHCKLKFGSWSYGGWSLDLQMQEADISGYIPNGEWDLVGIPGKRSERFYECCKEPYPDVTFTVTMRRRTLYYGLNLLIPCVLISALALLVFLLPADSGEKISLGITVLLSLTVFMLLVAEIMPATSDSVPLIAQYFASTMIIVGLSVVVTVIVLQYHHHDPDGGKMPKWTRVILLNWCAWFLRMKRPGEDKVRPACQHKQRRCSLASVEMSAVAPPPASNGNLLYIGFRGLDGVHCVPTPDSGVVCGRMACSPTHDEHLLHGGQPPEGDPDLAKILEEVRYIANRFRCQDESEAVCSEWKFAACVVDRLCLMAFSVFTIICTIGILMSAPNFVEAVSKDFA

- EC50: 258 µM
Structure (SMILES): Cc1cc(-c2cnc(N)c(C(=O)Nc3c(C)cccc3Cl)c2)ccc1F
